# SENP1 inh: human SENP1 catalytic domain inhibitors, primary screen, biochemical, FRET, uHTS | 360,000 tested, 0.21% active | recombinant SENP1 catalytic domain, CyPet-SUMO1-YPet FRET cleavage | Sentrin-specific protease 1 (Homo sapiens), Q9P0U3 | inhibition, % at 10 µM | AID 624204, 2012;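 active = inhibition at least 30% at 10 µM, raw YFP signal under a set limit, fluorescence ratio 0.5 to 1.5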;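 also: 0% = enzyme with DMSO and 100% = no enzyme wells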
# Target sequence (Q9P0U3 419-644 limits assumed): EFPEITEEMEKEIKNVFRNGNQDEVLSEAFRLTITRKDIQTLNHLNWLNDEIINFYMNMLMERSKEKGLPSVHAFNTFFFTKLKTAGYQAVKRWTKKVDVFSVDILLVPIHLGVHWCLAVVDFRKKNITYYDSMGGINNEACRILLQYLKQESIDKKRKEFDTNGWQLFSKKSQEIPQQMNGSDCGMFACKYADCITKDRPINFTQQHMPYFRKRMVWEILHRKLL
#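 System: Recombinant human SENP1 catalytic domain, His6-tagged | Incubation: Enzyme reaction for 50 min at room temperature, dark | Medium: Tris pH 8 with BME, BSA, NP40 and catalase | Also added: 25 nM SUMO1 FRET substrate | Compound: 10 µM single point, 0.5% DMSO | Measured by: FRET fluorescence in CFP and YFP emission channels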
# EBI2 block: EBI2 receptor antagonists, beta-arrestin recruitment, primary screen, cell-based, luminescence, 7a,25-OHC stimulation, uHTS; 360,000 tested, 0.81% active; 7a,25-OHC stimulated; G-protein coupled receptor 183 (Homo sapiens), P32249; inhibition, % at 5 µM; in the data active = inhibition above about 38%;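 also: enzyme fragment complementation signal reports receptor beta-arrestin coupling in cells; 0% = agonist plus DMSO wells and 100% = wells without agonist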
# Target sequence (P32249 whole entry, looked up, the tested form may be a part): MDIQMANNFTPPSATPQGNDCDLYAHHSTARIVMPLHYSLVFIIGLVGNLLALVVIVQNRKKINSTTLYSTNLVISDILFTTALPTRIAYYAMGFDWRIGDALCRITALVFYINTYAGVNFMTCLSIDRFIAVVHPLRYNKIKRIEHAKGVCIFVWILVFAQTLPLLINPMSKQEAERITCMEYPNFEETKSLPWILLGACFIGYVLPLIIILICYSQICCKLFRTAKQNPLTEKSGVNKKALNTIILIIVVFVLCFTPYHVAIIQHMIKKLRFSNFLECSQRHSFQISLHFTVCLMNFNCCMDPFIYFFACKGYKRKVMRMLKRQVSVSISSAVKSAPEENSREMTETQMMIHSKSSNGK
# GRIN3A LBD mod: binders of NR3A ligand-binding domain, primary screen, biophysical, differential scanning fluorimetry, uHTS. Glutamate receptor ionotropic, NMDA 3A (GRIN3A) ligand-binding domain. NR3A LBD differential scanning fluorimetry, Tm shift; 0% = protein alone, 100% = glycine-bound protein. Tm shift relative to glycine control, % at 25 µM. 340,000 tested, 2.5% active. AID 1259313, 2017;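 active = melting temperature shift of at least 10% of the positive control shift, at one fixed dose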
# MPTP block: mitochondrial permeability transition pore inhibitors, primary screen, biochemical, isolated mouse mitochondria, absorbance | Ca2+ swelling absorbance, 30 min | inhibition, % at 10 µM | 360,000 tested, 1.4% active | AID 602449, 2012;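 active = inhibition of 50% or more, scaled per plate between neutral and stimulator controls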;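 also: 0% = DMSO wells given calcium and 100% = 1 mM EGTA wells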
# Rh123 counter: fluorescence retest of MPTP screen hits in isolated mitochondria, single concentration; shares compounds with MPTP block; membrane potential, Rhodamine 123 fluorescence; inhibition, % at 10 µM; 5,000 tested, 78% active; in the data active = inhibition above about 22%;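 also: 0% = DMSO vehicle and 100% = positive control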
# MPTP swell DR: mitochondrial permeability transition pore inhibitors, dose response, biochemical, absorbance, uHTS hits; 780 tested, 58% active; isolated mitochondria swelling; IC50, µM; shares compounds with MPTP block; in the data active = IC50 below about 20 µM
# MPTP cs DR: fluorescent counter-screen in isolated mitochondria, dose response, counter-screen for MPTP inhibitor project, biochemical, fluorescence, uHTS hits; shares compounds with MPTP block; isolated mitochondria counterscreen, fluorescence read-out; IC50, µM; 780 tested, 49% active; AID 651564, 2012; in the data active = IC50 below about 80 µM
# The depositor's hits bear a star; i = inactive; . = no result shown. Shown are actives, neighbours in structure and some others; about 4.4% of the full set was active somewhere.
SMILES,SENP1 inh,EBI2 block,GRIN3A LBD mod,MPTP block,Rh123 counter,others
CCCOc1ccc(Cn2cnc3ccccc32)cc1,-0.1,0.1,-0.3,89.0*,76.8*,
CN(C)S(=O)(=O)c1ccc(C(=O)Nc2nc(-c3cc4ccccc4o3)cs2)cc1,-3.3,16.9,5.2,84.6*,87.4*,
O=C(NNS(=O)(=O)c1ccc2ccccc2c1)c1cc(-c2ccccn2)nc2ccccc12,2.1,-6.3,-5.8,2.7,.,
OCCNCc1cccc(OCc2ccc(Cl)cc2)c1,-0.4,-7.4,-0.6,64.5*,-8.9,MPTP swell DR=5.63*;MPTP cs DR=>80
CCN1CCN(C(=O)c2ccc3nc(-c4ccccc4)c(-c4ccccc4)nc3c2)CC1,-2.8,4.8,1.7,-0.8,.,
CC(=O)Nc1ccc(NC(=S)Nc2ccc(Br)cc2)cc1,3.3,17.7,8.8,97.8*,88.4*,
CCOC(=O)N1CCN(C(=O)c2ccc(CS(=O)c3cccc(C)c3)o2)CC1 (centres undefined),0.6,-4.5,.,-0.3,.,
COc1ccccc1CCNC(=O)c1ccc(NC(=O)CC2SC(N3CCCC3)=NC2=O)cc1 (centres undefined),2.5,-1.6,1.0,-0.5,.,
O=C(Nc1ccc(Br)cc1)/C(=C/c1cccc([N+](=O)[O-])c1)NC(=O)C1CCCCC1,2.1,18.1,-15.4,89.7*,83.9*,
CCN(c1ccccc1)S(=O)(=O)c1cc(C(=O)Nc2cccc(Cl)c2)ccc1F,-1.0,23.5,15.4*,94.8*,69.0*,
O=C(NN=Cc1ccc([N+](=O)[O-])cc1)c1ccncc1,4.7,-4.6,-1.9,0.3,.,
C[C@@H]1CN([C@H](C)CO)C(=O)c2cc(NC(=O)Cc3ccccc3)ccc2O[C@H]1CN(C)Cc1ccc(Oc2ccccc2)cc1,0.4,16.1,0.6,-0.1,.,
O=C(Nc1cccc([N+](=O)[O-])c1)Nc1ccc2c(c1)CCC2,0.2,15.8,33.6*,85.6*,76.5*,
Cc1cc(C)nc(/N=C(\N)Nc2ccc(OCCC(C)C)cc2)n1,2.1,-19.3,-1.2,100.0*,91.0*,
COc1cc(Nc2cc(C)nc3ncnn23)cc(OC)c1OC,0.6,-6.5,-2.2,-1.1,.,
CCNC(=O)C1(C)CCCN(C(=O)c2nc(C)oc2C)C1 (centres undefined),3.7,-6.6,.,-0.6,.,
CC(C)(C)CC(C)(C)NC(=S)Nc1ccc(S(=O)(=O)N2CCOCC2)cc1,-0.9,7.6,22.1*,100.0*,77.5*,
CC(=O)NC1(C(F)(F)F)C(=O)Nc2c1c(=O)[nH]c(=O)n2CC(C)C (centres undefined),0.5,2.8,1.4,-1.1,.,
O=C(Nc1ccc(Oc2ccccc2)cc1)c1cnc2n(c1=O)CCS2,1.1,6.3,-0.5,92.2*,61.4*,
COc1cccc(OCc2cc(C(=O)N3CCC(c4ccncc4)CC3)no2)c1,4.4,7.4,-1.1,80.3*,74.9*,
FC(F)Oc1ccc(NC(=S)NC2CCSc3ccccc32)cc1 (centres undefined),2.1,14.9,17.4*,83.2*,79.0*,
CC(C)CN1CCN(Cc2cccc3cccnc23)CC1CCO (centres undefined),-5.8,-6.3,-4.1,0.2,.,
CS(=O)(=O)Nc1cccc(NC(=O)c2cccc3c(-c4cccnc4)coc23)c1,1.7,-1.9,.,-0.7,.,
O=C(OCc1c(-c2ccccc2)ncc2ccccc12)c1ccco1,-1.7,6.6,-5.2,0.2,.,
O=C(O)c1ccc(N2CC3CC(C2)c2cccc(=O)n2C3)c(NC(=S)Nc2ccc(Br)cc2)c1 (centres undefined),-0.8,19.9,0.5,89.2*,93.0*,
SMILES,SENP1 inh,EBI2 block,GRIN3A LBD mod,MPTP block,Rh123 counter,others
O=C(N/N=C/c1cccc(OCC(=O)N2CCCC2)c1)C(=O)Nc1ccccc1F,3.5,-19.3,-5.3,10.4,.,
COc1ccc(/C(C)=N\NS(C)(=O)=O)c(OC)c1,-1.4,3.0,-4.2,-1.0,.,
N#Cc1cc(NC(=O)c2ccc(Cl)cc2)ccc1Sc1ccccc1,-0.3,5.3,.,73.1*,96.3*,
COc1cc(NC(=O)C/C(C)=N/NC(=O)c2cccc(O)c2)c(OC)cc1Cl,-0.6,-6.7,-7.1,-1.1,.,
NC(=S)n1[nH]c(-c2ccc([N+](=O)[O-])cc2)c(N=Nc2ccccc2[N+](=O)[O-])c1=O,5.4,21.2,-2.2,43.6,.,
CCOc1ccc(S(=O)(=O)Nc2cnc3ccccc3c2)cc1,1.8,-7.2,-2.3,87.2*,89.9*,
COc1ccc(NC(=O)CSCC(=O)NC2(C)CCS(=O)(=O)C2)cc1 (centres undefined),1.7,-4.2,-1.0,-0.9,.,
S=C(NCc1cccnc1)Nc1ccc(Oc2ccccc2)cc1,-2.4,-10.2,-8.9,68.9*,59.5*,
O=C(/C=C/c1ccc(F)cc1)Nc1cccc(S(=O)(=O)N2CCOCC2)c1,-0.8,12.0,-4.8,2.0,.,
Cc1ccc(S(=O)(=O)Nc2cc(Cl)c(O)cc2C)cc1,-1.3,-15.5,-2.6,64.8*,13.5,MPTP swell DR=15.1*;MPTP cs DR=23.3*
COc1ccc(CCOC(=O)c2cccc(NC(C)=O)c2)cc1,-1.1,-13.5,2.9,-0.3,.,
Cc1nn(-c2ccccc2)c(N2CCCC2)c1/C=N/O,-0.3,6.9,0.1,50.2*,0.4,MPTP swell DR=>100;MPTP cs DR=>80
C=CCn1c(SCC2CCCCO2)nc2sc(CC)cc2c1=O (centres undefined),-0.3,-6.0,-2.4,54.4*,22.4*,
CC(C)(C)OC(=O)N1CCC[C@H]1c1nnc(SCC(=O)Nc2cccc(Cl)c2)o1,0.1,-5.0,-1.9,7.6,.,
Cc1ccc(CNC(=O)COC(=O)CCOc2ccc(C)cc2)cc1,-0.3,8.7,-1.4,-0.7,.,
S=C(NCc1ccco1)Nc1cccc(Cl)c1,0.8,-5.5,-3.6,59.9*,72.7*,
COc1ccccc1-n1cnc2cc(NS(=O)(=O)c3ccc(Br)cc3)ccc21,0.4,23.2,-7.3,54.9*,50.2*,
Cc1cc(C)n(CCc2nc(-c3ccco3)cs2)n1,-5.9,-4.9,-0.2,54.8*,-5.7,MPTP swell DR=>100;MPTP cs DR=>80
O=C(O)c1ccccc1-c1c2cc(I)c(=O)c(I)c-2oc2c(I)c(O)c(I)cc12,68.7,27.0,0.0,78.6*,-16.7,
N#C/C(=C\c1ccc(-c2ccccc2Cl)o1)C(=O)Nc1nc2ccccc2s1,-23.7,0.6,18.3*,73.7*,43.3*,
O=C(Nc1cccc(S(=O)(=O)Nc2ccccc2F)c1)c1ccc2ccccc2n1,1.0,25.0,7.4,-1.8,.,
CC(O)CNCCCOc1cccc(Oc2ccccc2)c1 (centres undefined),4.1,8.5,-0.4,59.9*,-7.2,MPTP swell DR=12.9*;MPTP cs DR=>80
